Assay results from ChEMBL document CHEMBL1122441, “Structure-activity relationships of synthetic antibiotic analogues of anisomycin” (1983).
In brackets after ≈: the same amount, converted by molar mass.

Experiments:
Tritrichomonas suis [1] = assay: Antiprotozoal activity measured as the conc for >95% inhibition of Trichomonas foetus; assay type: functional, organism-based
In short: (§1)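 Protozoa grown 48 h (T. vaginalis in TYM 721, T. foetus in TYM 359, E. histolytica J 190 in modified Boeck Drbohlav medium, 37 °C) and pooled; 0.6 × 10^6 organisms into 10-mL tubes with drug 32 to 0.06 µg/mL, 48 h; inhibition scored microscopically against untreated controls as 100, >95, 95-25 or <25%.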

Trichomonas vaginalis [2] = assay: Antiprotozoal activity measured as the conc for 100% inhibition of Trichomonas vaginalis; assay type: functional, organism-based; in short: as §1
Tritrichomonas suis [3] = assay: Antiprotozoal activity measured as the conc for <[…]% inhibition of Trichomonas foetus; assay type: functional, organism-based
Entamoeba histolytica [4] = assay: Antiprotozoal activity measured as the conc for 95-[…]% inhibition of Entamoeba histolytica; assay type: functional, organism-based
Trichomonas vaginalis [5] = assay: Antiprotozoal activity measured as the conc for 95-[…]% inhibition of Trichomonas vaginalis; assay type: functional, organism-based
Entamoeba histolytica [6] = assay: Antiprotozoal activity measured as the conc for 100% inhibition of Entamoeba histolytica; assay type: functional, organism-based
In short: (§2)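 E. histolytica (J 190) grown 48 h at 37 °C in modified Boeck Drbohlav medium, pooled; 0.6 × 10^6 organisms inoculated into 10 mL medium with drug at 32 to 0.06 µg/mL, incubated 48 h.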

Trichomonas vaginalis [7] = assay: Antiprotozoal activity measured as the conc for >95% inhibition of Trichomonas vaginalis; assay type: functional, organism-based; in short: as §1
Tritrichomonas suis [8] = assay: Antiprotozoal activity measured as the conc for 100% inhibition of Trichomonas foetus; assay type: functional, organism-based; in short: as §1
Trichomonas vaginalis [9] = assay: Antiprotozoal activity measured as the conc for <[…]% inhibition of Trichomonas vaginalis; assay type: functional, organism-based
Entamoeba histolytica [10] = assay: Antiprotozoal activity measured as the conc for >95% inhibition of Entamoeba histolytica; assay type: functional, organism-based; in short: as §2
Entamoeba histolytica [11] = assay: Antiprotozoal activity measured as the conc for <[…]% inhibition of Entamoeba histolytica; assay type: functional, organism-based
Candida albicans [12] = assay: Antifungal activity against Candida albicans, activity expressed as […] inhibitory zone (mm, diameter); QA is questionable activity; assay type: functional, organism-based
In short: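 Agar diffusion on Sabouraud's dextrose agar seeded with 24-h yeast culture at 1:100 in agar; paper disks loaded with 0.05 mg drug (stock 1 mg/mL in Me2SO-EtOH 1:9). Incubated at 37 °C for 48 h; inhibition zone diameter measured in mm.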

Tritrichomonas suis [13] = assay: Antiprotozoal activity measured as the conc for 95-[…]% inhibition of Trichomonas foetus; assay type: functional, organism-based
Saccharomyces cerevisiae [14] = assay: Antifungal activity against Saccharomyces cerevisiae, activity expressed as inhibitory zone (mm, diameter); assay type: functional
In short: (§3)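 Yeast grown in Sabouraud's dextrose broth, 24-h culture seeded 1:100 into agar; paper disks carrying 0.05 mg drug (from 1 mg/mL stock in Me2SO-EtOH 1:9); 37 °C, read after 48 h as zone diameter (mm).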

Saccharomyces cerevisiae [15] = assay: Antifungal activity against Saccharomyces cerevisiae, activity expressed as minimum inhibitory concentration (ug/mL).; assay type: functional
Actinomyces israelii = assay: Antibacterial activity against Actinomyces israelii, activity expressed as inhibitory zone (mm, diameter); assay type: functional
In short: (§4)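 Agar diffusion: disks loaded with 0.05 mg drug (stock 1 mg/mL in Me2SO-EtOH 1:9) on brain-heart infusion agar seeded 1:100 with 48-h anaerobe culture grown in thioglycolate broth; incubated anaerobically at 37 °C for 24 h; zone diameter measured in mm.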

Trichophyton benhamiae [16] = assay: Antifungal activity against Trichophyton mentagrophytes, activity expressed as inhibitory zone (mm, diameter); assay type: functional, Arthroderma benhamiae
In short: (§5)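 Dermatophytes grown in Sabouraud's dextrose broth, 4-5 day cultures seeded 1:100 into agar; disks with 0.05 mg drug (1 mg/mL stock, Me2SO-EtOH 1:9); grown and tested at 28 °C, zone diameter (mm) read after 48 h.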

Epidermophyton floccosum [17] = assay: Antifungal activity against Epidermophyton floccosum, activity expressed as inhibitory zone (mm, diameter); assay type: functional; in short: as §5
Epidermophyton floccosum [18] = assay: Antifungal activity against Epidermophyton floccosum, activity expressed as minimum inhibitory concentration (ug/mL); assay type: functional
Candida albicans [19] = assay: Antifungal activity against Candida albicans, activity expressed as minimum inhibitory concentration (ug/mL); assay type: functional
In short: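 Tube dilution in Sabouraud's dextrose broth (ca. 3 mL/tube) at 37 °C; inoculum from 24-h yeast culture, 1:1000 in saline. Drug dissolved in Me2SO-EtOH (1:9), stock 3.2 mg/mL; twofold serial dilutions 32 to 0.06 µg/mL. Read after 48 h; MIC = lowest concentration with no visible growth.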

Cutibacterium acnes = assay: Antibacterial activity against Propionibacterium acnes, activity expressed as inhibitory zone (mm, diameter); assay type: functional; in short: as §4
Streptococcus pyogenes = assay: Antibacterial activity against Streptococcus pyogenes C, activity expressed as inhibitory zone (mm, diameter); assay type: functional; in short: as §4
Trichophyton benhamiae [20] = assay: Antifungal activity against Trichophyton mentagrophytes, activity expressed as minimum inhibitory concentration (ug/mL).; assay type: functional, Arthroderma benhamiae
Candida albicans [21] = assay: Antifungal activity against Candida albicans, activity expressed as […] inhibitory zone (mm, diameter); assay type: functional; in short: as §3
Clostridium novyi = assay: Antibacterial activity against Clostridium novyi, activity expressed as inhibitory zone (mm, diameter); assay type: functional; in short: as §4
Bacteroides fragilis = assay: Antibacterial activity against Bacteroides fragilis, activity expressed as […] inhibitory zone (mm, diameter); assay type: functional
In short: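 Agar diffusion vs B. fragilis grown in thioglycolate broth: 0.05 mg drug per paper disk (stock 1 mg/mL, Me2SO-EtOH 1:9), brain-heart infusion agar seeded with 48-h culture at 1:100, anaerobic 37 °C, 24 h; zone diameter in mm.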

[22] = Saccharomyces cerevisiae, read-out: MIC
[23] = Epidermophyton floccosum, read-out: MIC
[24] = Candida albicans, read-out: MIC
[25] = Trichophyton benhamiae, read-out: MIC

## COc1ccc(C[C@H]2NC[C@H](O)[C@H]2OC(C)=O)cc1 (racemic)
Tritrichomonas suis [1]
  Concentration: 2 µg/mL
Trichomonas vaginalis [2]
  Concentration: 2 µg/mL
Tritrichomonas suis [3]
  Concentration: 1 µg/mL
Entamoeba histolytica [4]
  Concentration: 0.5 µg/mL
Trichomonas vaginalis [5]
  Concentration: 0.5 µg/mL
Entamoeba histolytica [6]
  Concentration: 4 µg/mL
Trichomonas vaginalis [7]
  Concentration: 1 µg/mL
Tritrichomonas suis [8]
  Concentration: 8 µg/mL
Trichomonas vaginalis [9]
  Concentration: 0.25 µg/mL
Entamoeba histolytica [10]
  Concentration: 2 µg/mL
Entamoeba histolytica [11]
  Concentration: 0.25 µg/mL

## COc1ccc(C[C@H]2NC[C@H](O)[C@H]2OC(C)=O)cc1
Tritrichomonas suis [1]
  Concentration: 1 µg/mL
Trichomonas vaginalis [2]
  Concentration: 2 µg/mL
Tritrichomonas suis [3]
  Concentration: 0.25 µg/mL
Trichomonas vaginalis [5]
  Concentration: 0.25 µg/mL
Entamoeba histolytica [6]
  Concentration: 2 µg/mL
Trichomonas vaginalis [7]
  Concentration: 0.5 µg/mL
Candida albicans [12]
  Inhibitory zone: Questionable activity
Tritrichomonas suis [8]
  Concentration: 4 µg/mL
Tritrichomonas suis [13]
  Concentration: 0.5 µg/mL
Entamoeba histolytica [10]
  Concentration: 1 µg/mL

## COc1cccc(C[C@H]2NC[C@H](O)[C@H]2OC(C)=O)c1
Saccharomyces cerevisiae [14]
  Inhibitory zone: 0 mm
Saccharomyces cerevisiae [15]; [22]
  MIC: 8 µg/mL (≈ 30.2 µM)
Actinomyces israelii
  Inhibitory zone: 10 mm
Tritrichomonas suis [1]
  Concentration: 16 µg/mL
Trichophyton benhamiae [16]
  Inhibitory zone: 10 mm
Epidermophyton floccosum [17]
  Inhibitory zone: 8 mm
Trichomonas vaginalis [2]
  Concentration: 32 µg/mL
Tritrichomonas suis [3]
  Concentration: 8 µg/mL
Epidermophyton floccosum [18]; [23]
  MIC: > 32 µg/mL
Candida albicans [19]; [24]
  MIC: > 32 µg/mL
Cutibacterium acnes
  Inhibitory zone: 12 mm
Streptococcus pyogenes
  Inhibitory zone: 0 mm
Trichomonas vaginalis [5]
  Concentration: 8 µg/mL
Entamoeba histolytica [6]
  Concentration: 32 µg/mL
Trichophyton benhamiae [20]; [25]
  MIC: > 32 µg/mL
Trichomonas vaginalis [7]
  Concentration: 16 µg/mL
Candida albicans [21]
  Inhibitory zone: 0 mm
Trichomonas vaginalis [9]
  Concentration: 4 µg/mL
Clostridium novyi
  Inhibitory zone: 15 mm
Entamoeba histolytica [10]
  Concentration: 16 µg/mL
Entamoeba histolytica [11]
  Concentration: 8 µg/mL
Bacteroides fragilis
  Inhibitory zone: 10 mm

## COc1ccc(C[C@H]2NC[C@H](O)[C@H]2OC(C)=O)cc1 [ANISOMYCIN]
Saccharomyces cerevisiae [14]
  Inhibitory zone: 13 mm
Saccharomyces cerevisiae [15]
  MIC: 0.25 µg/mL (≈ 0.942 µM)
Epidermophyton floccosum [18]
  MIC: 16 µg/mL (≈ 60.3 µM)
Candida albicans [19]
  MIC: 4 µg/mL (≈ 15.1 µM)
Trichophyton benhamiae [20]
  MIC: 2 µg/mL (≈ 7.54 µM)
Bacteroides fragilis
  Inhibitory zone: 10 mm

## CC(=O)O[C@@H]1[C@@H](O)CN[C@@H]1Cc1ccc(C)cc1
Saccharomyces cerevisiae [14]
  Inhibitory zone: 0 mm
Saccharomyces cerevisiae [15]; [22]
  MIC: 1 µg/mL (≈ 4.01 µM)
Actinomyces israelii
  Inhibitory zone: 0 mm
Tritrichomonas suis [1]
  Concentration: 4 µg/mL
Trichophyton benhamiae [16]
  Inhibitory zone: 10 mm
Epidermophyton floccosum [17]
  Inhibitory zone: 8 mm
Trichomonas vaginalis [2]
  Concentration: 8 µg/mL
Tritrichomonas suis [3]
  Concentration: 0.5 µg/mL
Epidermophyton floccosum [18]; [23]
  MIC: 16 µg/mL (≈ 64.2 µM)
Entamoeba histolytica [4]
  Concentration: 1 µg/mL
Candida albicans [19]; [24]
  MIC: 8 µg/mL (≈ 32.1 µM)
Cutibacterium acnes
  Inhibitory zone: 0 mm
Streptococcus pyogenes
  Inhibitory zone: 0 mm
Trichomonas vaginalis [5]
  Concentration: 2 µg/mL
Entamoeba histolytica [6]
  Concentration: 4 µg/mL
Trichophyton benhamiae [20]; [25]
  MIC: 4 µg/mL (≈ 16 µM)
Trichomonas vaginalis [7]
  Concentration: 4 µg/mL
Candida albicans [21]
  Inhibitory zone: 0 mm
Tritrichomonas suis [8]
  Concentration: 16 µg/mL
Clostridium novyi
  Inhibitory zone: 0 mm
Tritrichomonas suis [13]
  Concentration: 1 µg/mL
Entamoeba histolytica [10]
  Concentration: 2 µg/mL
Bacteroides fragilis
  Inhibitory zone: 0 mm

## COc1ccc(C[C@H]2NC[C@H](O)[C@H]2OC(C)=O)cc1 (racemic) [ANISOMYCIN]
Saccharomyces cerevisiae [14]
  Inhibitory zone: 10 mm
Saccharomyces cerevisiae [15]; [22]
  MIC: 0.5 µg/mL (≈ 1.88 µM)
Actinomyces israelii
  Inhibitory zone: 0 mm
Trichophyton benhamiae [16]
  Inhibitory zone: 10 mm
Epidermophyton floccosum [17]
  Inhibitory zone: 8 mm
Epidermophyton floccosum [18]; [23]
  MIC: 32 µg/mL (≈ 121 µM)
Candida albicans [19]; [24]
  MIC: 8 µg/mL (≈ 30.2 µM)
Cutibacterium acnes
  Inhibitory zone: 0 mm
Streptococcus pyogenes
  Inhibitory zone: 0 mm
Trichophyton benhamiae [20]; [25]
  MIC: 4 µg/mL (≈ 15.1 µM)
Candida albicans [21]
  Inhibitory zone: 0 mm
Clostridium novyi
  Inhibitory zone: 0 mm
Bacteroides fragilis
  Inhibitory zone: 0 mm
